# Screening results deposited in PubChem by Broad Institute.
# SIRT5 inh: sirtuin-5 (human) deacylase inhibition. Purified SirT5, succinyl-peptide AMC, trypsin-coupled fluorescence. inhibition, % at 15 µM. 330,000 compounds, 1.1% hits; in the data active means inhibition above about 15%
# Target sequence (Q9NXA8 whole entry, looked up): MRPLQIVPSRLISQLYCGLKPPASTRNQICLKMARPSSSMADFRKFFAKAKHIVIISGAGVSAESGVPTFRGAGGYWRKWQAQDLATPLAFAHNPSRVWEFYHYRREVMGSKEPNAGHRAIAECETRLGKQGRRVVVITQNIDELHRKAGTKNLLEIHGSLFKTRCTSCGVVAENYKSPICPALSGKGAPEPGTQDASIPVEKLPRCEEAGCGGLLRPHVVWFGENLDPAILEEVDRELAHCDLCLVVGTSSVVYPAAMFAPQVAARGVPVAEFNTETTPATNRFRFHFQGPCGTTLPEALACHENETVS
# S100A4 inh HTS: S100A4-myosin IIA interaction inhibition; P26447; S100A4/TAMRA-MyoIIA peptide fluorescence polarization; inhibition, % at 10.7 µM; 360,000 compounds, 0.14% hits;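 active means mean inhibition of at least 70% across replicates, with every replicate also reaching that level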
# Target sequence (P26447 whole entry, looked up): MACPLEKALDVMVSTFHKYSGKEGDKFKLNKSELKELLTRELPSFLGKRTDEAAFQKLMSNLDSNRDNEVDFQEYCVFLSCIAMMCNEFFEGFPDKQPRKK
#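 assay system = human S100A4 monomer with TAMRA-labelled myosin IIA peptide | also added = labelled myosin peptide probe, 5 nM | incubation = 5 min between mix addition and reading | control set = DMSO and TFP controls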
# PGC1a acetyl inh: lowers PGC1a acetylation signal in U2OS cells; AlphaScreen anti-acetyl-lysine; with virally co-expressed GCN5 acetyltransferase; inhibition, % at 15.6 µM; 350,000 compounds, 0.17% hits;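 active means every replicate shows inhibition of at least 40%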;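 further: 0% = neutral control wells and 100% = positive control wells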
# Cneo AK release: causes C. neoformans cell lysis. 360,000 compounds, 0.2% hits. lysis activity, % at 15 µM. AID 651654. adenylate kinase release luminescence, 4 h; normalised: neutral wells 0, clomiphene wells 100;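 active means mean lysis activity across replicates of at least 80%, whatever share of replicates individually reach that level; inactive means mean lysis activity below 80%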
#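 Signal: Adenylate kinase release luminescence | Assay system: Log-phase Cryptococcus neoformans yeast cells | Input: Cells at 5 × 10^6 per mL | Buffer or medium: Fresh YPD growth medium | Compound: Single dose | Schedule: Static 4 h at 37 °C with compound, 1 h detection | Controls: Clomiphene | Read-out: Luminescence rise reflecting yeast cell lysis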
# Ecoli rRNA inh: inhibitors of bacterial rRNA selective over humanized ribosomes | E. coli WT GFP vs humanized-ribosome RFP mutants, fluorescence, 24 h; stronger effect = lower value; DMSO median 0, no signal -100 | 350,000 compounds, 1.6% hits | GFP signal change (wild-type ribosome), % (test concentration not listed) | AID 720706;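 active means significant combined selectivity score with lowered wild-type GFP, culture density cut under 30%, mutant RFP and density less affected; inactive means any of these conditions unmet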
# C2C12 statin: protects C2C12 myotubes from simvastatin toxicity | ATP luminescence, 48 h; scaled: DMSO 0, geranylgeraniol control 100 | rescue of ATP level, % at 7.49 µM | 330,000 compounds, 0.78% hits | AID 602340;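 active means mean ATP rescue above about 67%, or every replicate alone reaching that limit, limit read from the data, passing the limit was not always enough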;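 further: myotubes were challenged with 10 µM simvastatin during compound exposure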
# The depositor's hits bear a star; . = no result given; ! = a repeat was not active. Only some compounds are listed: those with a hit (about 3% of all), similar ones and a draw of the others.
SMILES,SIRT5 inh,S100A4 inh HTS,PGC1a acetyl inh,Cneo AK release,Ecoli rRNA inh,C2C12 statin
Cc1cccc(NC(=O)CC23CC4CC(C2)CC(n2nnc(C)n2)(C4)C3)c1,-3,-13,.,-1,-23*,.
CC(C)CC#Cc1ccc2c(c1)O[C@@H](CN(C)C(=O)NC1CCCC1)[C@H](C)CN([C@@H](C)CO)S2(=O)=O,16*,-3,-2,-4,0,.
COC(=O)c1ccccc1-c1ccc(/C=N/NC(=O)c2cc3ccccc3o2)o1,.,.,-5,2,.,3
CN1C(=O)c2cc(NS(=O)(=O)c3ccc(Cl)cc3)ccc2OC[C@@H]2O[C@@H](CC(=O)N3CCc4ccccc4C3)CC[C@@H]21,8,-15,-2,-2,-4,40
O=c1[nH]c2c(cnn2-c2ccc(Cl)cc2)c(=O)n1-c1cccc(Cl)c1,-2,-2,.,.,-35*,.
O=C(C[C@@H]1CC[C@@H](NC(=O)Cc2ccccn2)[C@@H](CO)O1)NCCc1ccncc1,-1,-19,18,-29,0,-6
C[C@@H]1CN([C@H](C)CO)C(=O)c2cc(NC(=O)c3ccncc3)ccc2O[C@@H](C)CCCCO[C@@H]1CN(C)S(=O)(=O)c1ccccc1,11,-10,2,-1,2,.
FC(F)Oc1ccc(-n2cc(-c3ccccc3)[n+]3c2CCCCC3)cc1,-5,-1,.,.,-28*,.
CCC(=O)N(C)C[C@@H]1Oc2cc(C#Cc3ccccc3)ccc2S(=O)(=O)N([C@@H](C)CO)C[C@H]1C,4,5,-2,-2,-11,1
CS(=O)(=O)Nc1ccc2c(c1)[C@H]1C[C@H](CC(=O)NCc3ccccn3)O[C@H](CO)[C@H]1O2,-3,11,.,-18,9,-2
Cc1noc(C)c1NC(=O)N(C)C[C@@H]1Oc2ccc(NC(=O)C3CC3)cc2C(=O)N([C@@H](C)CO)C[C@@H]1C,2,-8,4,7,1,7
Nn1c(SCC(=O)NCCC2=CCCCC2)nnc1-c1cccnc1,-6,-2,2,1,-1,15
O=c1c2c([nH]c3ccccc13)CCCC2,.,.,3,-1,.,98*
CO/N=C/c1ccc(Sc2ccccc2)c([N+](=O)[O-])c1,.,.,.,-2,.,2
C[C@@H]1CCCCO[C@H](CN(C)C(=O)c2ccccc2)[C@H](C)CN([C@H](C)CO)C(=O)c2cc(NC(=O)c3ccccc3)ccc2O1,1,-7,0,-1,-5,.
COC(=O)c1sccc1NC(=S)N(C)C1CCCCC1,-5,5,-4,.,-26*,-24
CO[C@H]1CN(C)C(=O)c2ccc(NC(=O)C3CC3)cc2OC[C@@H](C)N(C(=O)c2ccccc2F)C[C@H]1C,18*,-10,-4,1,0,2
CCc1ccc(/C=C2\SC(N3CCCC3)=NC2=O)cc1,-3,1,5,.,-15*,.
CN(C)C(=O)c1ccc(-c2ccc3c(c2)[C@@H]2[C@@H](CCN2C(=O)C2CCCCC2)[C@@H](CO)N3C)cc1,-5,0,6,.,-9,.
O=C(Cc1c(F)cccc1Cl)OCC(=O)N1CCN(c2ccccc2)CC1,-3,-5,-21,-1,-21*,6
C[C@H]1CN([C@@H](C)CO)C(=O)c2cc(C#CC3CCCCC3)cnc2O[C@H]1CN(C)S(=O)(=O)c1ccc(F)cc1,0,37,-18,-1,-1,-131
Cc1nc(SCC(=O)NCCc2ccc(Cl)cc2)nc(C)c1C,-2,1,-32,.,-28*,12
